From article PMC5726935 (Nature chemical biology, 2017)

What was measured:
[1] = test system: TLR8; test: RT-PCR of IL-8 and TNF-α mRNA in R848 treated HEK-Blue TLR8 cells; format: cell-based, human
[2] = test system: TLR8; test: R848-induced TNF-α production in human PBMC; format: cell-based; conditions: 1 μg/mL R848, dose-dependent
[3] = molecular target: T1, TLR7 (Homo sapiens, UniProt Q9NYK1); test: SEAP assay in HEK-Blue TLR7 cells activated by R848; format: cell-based; conditions: concentrations up to 75 μM
T1 sequence (Q9NYK1 27-1049): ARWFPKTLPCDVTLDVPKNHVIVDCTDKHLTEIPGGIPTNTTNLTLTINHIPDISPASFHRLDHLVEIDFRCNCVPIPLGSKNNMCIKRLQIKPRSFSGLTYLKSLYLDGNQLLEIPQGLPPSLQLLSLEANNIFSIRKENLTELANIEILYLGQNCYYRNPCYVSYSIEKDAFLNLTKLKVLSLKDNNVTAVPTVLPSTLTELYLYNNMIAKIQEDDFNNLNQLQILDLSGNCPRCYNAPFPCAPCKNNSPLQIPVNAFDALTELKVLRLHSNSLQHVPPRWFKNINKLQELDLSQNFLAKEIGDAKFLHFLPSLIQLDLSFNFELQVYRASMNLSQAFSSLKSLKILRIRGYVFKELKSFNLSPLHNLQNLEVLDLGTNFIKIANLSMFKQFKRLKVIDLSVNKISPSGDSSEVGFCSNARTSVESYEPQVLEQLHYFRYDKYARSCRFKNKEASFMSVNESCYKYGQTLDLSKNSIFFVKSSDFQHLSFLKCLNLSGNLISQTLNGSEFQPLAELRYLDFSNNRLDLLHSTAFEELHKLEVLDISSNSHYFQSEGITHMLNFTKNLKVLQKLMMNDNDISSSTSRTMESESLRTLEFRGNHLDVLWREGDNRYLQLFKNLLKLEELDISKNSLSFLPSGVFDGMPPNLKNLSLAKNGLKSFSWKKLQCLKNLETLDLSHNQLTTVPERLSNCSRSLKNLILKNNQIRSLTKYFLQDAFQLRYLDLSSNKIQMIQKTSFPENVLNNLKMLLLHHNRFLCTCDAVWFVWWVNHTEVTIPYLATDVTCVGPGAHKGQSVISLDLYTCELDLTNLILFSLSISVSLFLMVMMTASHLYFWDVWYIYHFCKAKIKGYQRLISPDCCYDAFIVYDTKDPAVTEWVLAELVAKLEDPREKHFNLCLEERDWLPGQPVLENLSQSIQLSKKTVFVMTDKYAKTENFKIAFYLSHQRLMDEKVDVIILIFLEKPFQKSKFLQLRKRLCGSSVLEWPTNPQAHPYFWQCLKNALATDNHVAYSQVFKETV

[4] = test system: HEK-Blue TLR8 cells; test: WST-1 cell proliferation; format: cell-based, human; conditions: HEK-Blue TLR8 cell line
[5] = test system: synovial cells from OA patients; test: Spontaneous cytokine release from synovial cells of OA patients; format: cell-based, human; conditions: synovial membrane cultures, 24 h
Method in brief: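 OA synovial cells were isolated from synovial membrane taken at joint replacement and cultured at 1 × 10^6 cells/mL in RPMI 1640. After 24 h, test compound was added at 0, 10, 20, 40 or 80 μM, with chloroquine as positive control. After a further 24 h, TNF-α was measured in cleared supernatant, and IL-1β in cell lysate (EDTA, protease inhibitor) after PBS washes.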

[6] = test system: TLR8; test: ELISA of R848-induced TNF-α production in differentiated THP-1 cells; format: cell-based, human
Method in brief: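 PMA-differentiated THP-1 (100 ng/mL PMA) seeded at 2 × 10^6 cells/well in supplemented RPMI and left 24 h at 37 °C, 5% CO2 to adhere. Medium then switched to unsupplemented RPMI. […] After 24 h, TNF-α in the culture supernatant was quantified by sandwich ELISA kit.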

[7] = test system: TLR1/2/6, TLR3, TLR4, TLR5, TLR7, and TLR9 HEK-Blue; test: TLR selectivity assay in HEK-Blue TLR-overexpressing cells; format: cell-based, human; conditions: 1 μM compound, TLR-specific agonists
[8] = test system: PBMC from RA patients; test: TNF-α production in PBMC from RA patients; format: cell-based, human
Method in brief: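 PBMC came from four RA patients (2010 ACR criteria) and one AOSD patient, isolated by density-gradient centrifugation. Cells were cultured at 3 × 10^6 cells/mL in RPMI 1640, with test compounds at 0, 10, 40, 80 μM or 0, 2.5, 10, 20, 40 μM. TNF-α was measured in cleared supernatants after 24 h.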

[9] = test system: synovial cells isolated from osteoarthritis (OA) patients; test: Cytotoxicity on synovial cells from OA patients; format: cell-based, human; conditions: up to 100 μM

Row | SMILES | elevation of IL-8 mRNA level induced by R848 ([1]; 1 μM compound) | elevation of TNF-α mRNA level induced by R848 ([1]; 1 μM compound) | R848-induced TNF-α secretion [2] | TLR7 signaling (TLR7-mediated NF-κB activation) [3] | cytotoxicity [4] | spontaneous release of IL-1β [5] | spontaneous release of TNF-α [5] | IC50 ([6]; Homo sapiens, THP-1, 24 h, read-out: IC50, R848-induced TNF-α production) [nM] | inhibition of TLRs other than TLR8 [7] | TNF-α level ([8]; PBMCs from RA patients (and one AOSD patient), dose-dependent) | cytotoxicity [9] | inhibition of R848-induced IL-8 mRNA level ([1]; 10 μM compound) | inhibition of R848-induced TNF-α mRNA level ([1]; 10 μM compound) | inhibition of R848-induced TNF-α production ([6]; THP-1, 10 μM compound) | inhibition of TNF-α level ([8]; PBMCs from RA patients, up to 80 μM)
1 | Cc1cccc(-c2ccnc3c(C(N)=O)cnn23)c1 [CU-CPT8m, 7-m-Tolylpyrazolo[1,5-a]pyrimidine-3-carboxamide] | completely abolished | completely abolished | reversed | not affected | negligible cytotoxicity | significant inhibitory effects | significant inhibitory effects | 90 ± 10 | did not show significant inhibition of any TLR other than TLR8 | significantly suppressed | little cytotoxicity |  |  |  | 
2 | O=C(O)c1cnn2c(-c3cccc(C(F)(F)F)c3)ccnc12 [compound 6, 7-(3-(Trifluoromethyl)phenyl)pyrazolo[1,5-a]pyrimidine-3-carboxylic acid] |  |  | not by 6 |  |  |  |  |  |  |  |  | negligible inhibition | negligible inhibition | failed to show significant inhibition | did not show significant inhibition
